# Bioassay records deposited in PubChem BioAssay by several laboratories.
# NR2E3 ag-1 = activates human photoreceptor nuclear receptor NR2E3 | inhibition of corepressor binding, % at 4.78 µM | Q9Y5X4 | 0.12% of 320,000 active | GST-NR2E3/biotin-RetCOR TR-FRET, 1536-well;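 active = percent inhibition above the cutoff of mean plus 3 SD of all tested compounds, set per screening campaign, cut at about 20% in these data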
# Target sequence (Q9Y5X4 whole entry, looked up): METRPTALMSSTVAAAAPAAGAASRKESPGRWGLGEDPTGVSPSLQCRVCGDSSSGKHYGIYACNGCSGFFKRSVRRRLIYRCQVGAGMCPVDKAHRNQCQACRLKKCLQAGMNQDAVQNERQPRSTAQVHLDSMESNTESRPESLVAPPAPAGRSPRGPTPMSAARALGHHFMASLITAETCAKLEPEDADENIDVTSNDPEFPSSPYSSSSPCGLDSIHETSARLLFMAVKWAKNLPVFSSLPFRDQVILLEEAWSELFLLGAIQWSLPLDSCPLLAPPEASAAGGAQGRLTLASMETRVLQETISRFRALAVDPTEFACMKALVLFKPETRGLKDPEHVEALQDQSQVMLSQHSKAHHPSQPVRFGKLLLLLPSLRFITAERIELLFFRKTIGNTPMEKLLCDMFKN
#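 Assay system: NR2E3–RetCOR corepressor complex. Quantity: 1.35 nM GST-NR2E3. Buffer or medium: pH 7.5 Tris-based buffer. Reagent: biotinylated RetCOR corepressor at 7 nM final. Schedule: 5 h at 4 °C. Detection: TR-FRET, emission read at 617 and 671 nm. Replicates: one well per compound, singlicate testing.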
# PG9 binder = small molecules binding HIV-1 gp120 antibody PG9 | TR-FRET gp120-PG9 antibody binding | inhibition, % at 6.7 µM | 0.43% of 360,000 active | AID 624416; in the data active = inhibition above about 8.5%
# NR2E3 ag-2 = human photoreceptor-specific nuclear receptor agonism | CHO-S Gal4-NCOR/VP16-NR2E3 two-hybrid, luciferase | inhibition of corepressor binding, % at 3.98 µM | 0.35% of 360,000 active | AID 602229;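 active = inhibition above the mean of all tested compounds plus 3 SD, cut at about 70% in these data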;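 note: higher means lower luciferase signal from less NR2E3 corepressor binding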
# Rev-erbA mod = Rev-erb alpha (human) modulation; 0.79% of 370,000 active; Rev-erbα–FITC-DNA binding, fluorescence polarization, 90 min; activity, % at 10 µM; AID 1259318;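 active = activity above about 14%, limit read from the data; passing the limit was not always enough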
# Neddyl block = cullin neddylation inhibition. TR-FRET cullin neddylation, biochemical. calls only at 25 µM. 0.58% of 360,000 active; in the data active = inhibition above about 36%
# NR2E3 ag confirm = NR2E3 agonism confirmed in two-hybrid assay | shares compounds with NR2E3 ag-2 | AID 624378 | CHO-S mammalian two-hybrid NR2E3-NCOR, luciferase luminescence | inhibition, % at 3.98 µM | 51% of 2,300 active;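 active = average inhibition above a cutoff equal to the mean inhibition of all tested compounds plus one SD, cut at about 70% in these data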
# GAL4-VP16 luc = reduces GAL4-VP16 reporter signal in NR2E3 counterscreen | inhibition, % at 3.98 µM | shares compounds with NR2E3 ag-2 | CHO-S GAL4-VP16 luciferase reporter, luminescence | 29% of 2,300 active | AID 624379;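 active = mean inhibition above a cutoff equal to the average over all tested compounds plus one standard deviation, cut at about 70% in these data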;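 note: luciferase from a UAS reporter driven by GAL4-VP16 transactivation; higher means less reporter light so more repression of VP16 activity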
# Hits are given with their value; i = inactive; nt = no result given. Compounds with a hit are over-represented: about 2% of the library has one in this group of screens.
SMILES,NR2E3 ag-1,PG9 binder,NR2E3 ag-2,Rev-erbA mod,Neddyl block,NR2E3 ag confirm,GAL4-VP16 luc
O=C(NNS(=O)(=O)c1ccc(F)cc1F)C1Cc2c(ccc3ccccc23)O1 (centres undefined),i,i,i,i,i,84.7,71.9
COc1ccc(-c2csc3nc(C(C)(C)C)oc(=O)c23)cc1OC,i,i,i,i,i,nt,nt
O=[N+]([O-])c1ccccc1N(S(=O)(=O)c1ccccc1)S(=O)(=O)c1ccccc1,nt,i,i,i,i,nt,nt
O=C(Nc1ccc(Cn2cccn2)cc1)c1ccc(COc2ccccc2Br)cc1,i,i,i,i,i,86.2,i
Cc1nc2ccccc2c2oc(C(=O)NCc3ccc4c(c3)OCO4)cc12,i,i,i,i,i,i,i
Nc1nc2ccccc2cc1C(=O)NCCCCc1ccccc1,nt,nt,96.1,nt,nt,97.3,90.1
Cc1ccc(C(=O)N2CCN(c3ncccn3)CC2)cc1,nt,i,i,i,i,nt,nt
Cc1ccc2c(CN(C)Cc3ccc(OC(F)F)cc3)cc(=O)oc2c1C,i,i,i,i,i,i,i
CCOC(=O)c1c(C)[nH]c(C(=O)OCC(=O)Nc2sccc2C(N)=O)c1C,i,i,i,i,i,i,i
C[C@H]1CCC/C=C/[C@@H]2C[C@H](O)C[C@H]2[C@H](O)[C@H](S(=O)c2ccc(O)cc2)CC(=O)O1 (some centres undefined),nt,i,78.5,i,i,91.2,i
Cc1ccc2[nH]c3c(c2c1)CCCC3NC(=O)CCl (centres undefined),i,nt,88,nt,i,89,72
CCN1/C(=C\c2ccc3cc(C)ccc3[n+]2CC)Sc2cc(C)c(C)cc21,nt,i,85.1,i,i,98.2,86.6
O=C(NNC(=O)c1ccccc1F)c1cccc(S(=O)(=O)N2CCc3ccccc32)c1,nt,i,81.5,i,i,84.6,72.0
Cc1ccc(Cn2cc(CN3[C@@H](CC(C)C)COc4cccc(F)c4S3(=O)=O)nn2)cc1,nt,nt,nt,i,nt,nt,nt
Cc1ccc(NC(=O)c2cc(C)n(-c3cccc(C)c3)c2C)cc1,i,i,i,i,i,nt,nt
CC(=O)Nc1ccc(SCC(=O)c2cc(C)n(Cc3cccs3)c2C)cc1,i,i,i,i,i,i,i
CC(C)c1ccc(-c2csc(NC(=O)c3cccs3)c2C(=O)O)cc1,i,i,i,i,i,94.4,i
O=S(=O)(Nc1cc(Cl)ccc1-n1cncn1)c1cc(Br)ccc1Br,i,i,91.7,i,i,99.1,85.3
CC(=NNC(=S)N1CCCCC1)c1ccccn1,nt,i,85,i,i,i,i
COC(=O)[C@H](C(C)C)N(CCCc1cn(CC2CCCCC2)nn1)S(=O)(=O)c1ccccc1Br,nt,nt,nt,i,nt,nt,nt
CN1Cc2nnn(Cc3ccccc3)c2-c2cc(N3CCCC3)ccc2S1(=O)=O,nt,nt,nt,i,nt,nt,nt
COc1cnc(-c2ccccn2)nc1Oc1ccc(Cl)cc1,i,i,79,i,i,i,i
COC(=O)c1ccccc1COn1c(=O)c[n+]([O-])c2ccccc21,i,i,i,i,i,nt,nt
COc1ccc(CCNc2cc(C)nc3c(-c4ccccc4)c(C)nn23)cc1OC,i,i,i,i,nt,nt,nt
O=C(O)CSc1nc2c(cnn2-c2ccccc2)c(=O)n1-c1ccc(Br)cc1,i,i,i,i,i,nt,nt
SMILES,NR2E3 ag-1,PG9 binder,NR2E3 ag-2,Rev-erbA mod,Neddyl block,NR2E3 ag confirm,GAL4-VP16 luc
COCCNC(=O)C1CCC(CNS(=O)(=O)c2cccc3nsnc23)CC1 (centres undefined),i,i,i,i,i,nt,nt
C=CCNC(=S)N/N=C(\C)c1ccccn1,i,i,84,i,i,i,i
CCCCCc1c(-c2ccccc2OC)ncn1CCc1ccccc1OC,nt,i,i,i,i,i,i
COc1cnc(-c2ccccn2)nc1NC(C)C,i,i,i,i,i,i,i
C#Cc1cccc(Nc2nc(NCc3ccccc3OC)nc3ccsc23)c1,nt,i,i,i,i,91.8,75.0
CCOC(=O)c1cnc(-n2nc(C)cc2C)nc1NC1CCCCC1,i,i,92.8,i,i,91.4,i
CC(=O)N1CCc2c(sc(NC(=O)c3ccc([N+](=O)[O-])o3)c2C#N)C1,nt,i,i,i,i,i,i
COc1ccccc1Sc1nc(-c2ccccn2)ncc1OC,i,i,78,i,i,i,i
O=C(NCCC(=O)N1CCN(c2ccc(F)cc2)CC1)c1ccco1,nt,i,i,i,i,nt,nt
O=C(Nc1ccccc1)c1ccc(N2CCN(c3ccccn3)CC2)c(S(=O)(=O)N2CCOCC2)c1,i,i,i,i,i,nt,nt
COc1ccccc1CNc1ncnc2sccc12,i,i,100,i,i,92,76
CN(C)S(=O)(=O)c1ccc(N2CCCC2)c(C(=O)NNC(=O)COc2cccc(F)c2)c1,i,i,i,i,i,nt,nt
COc1ccc(S[C@]2(C(=O)N(C)C)CC(=O)N(c3ccccc3)[C@@H]2c2ccc(OC)cc2)cc1,nt,nt,nt,i,nt,nt,nt
O=C(Nc1cc(S(=O)(=O)N2CCCCC2)ccc1Cl)c1ccccc1NS(=O)(=O)c1ccc(F)cc1,i,i,96,i,nt,99,85
COc1ccccc1C(=O)N1CCN(c2ccc(N3CCOCC3)nn2)CC1,i,i,i,i,nt,nt,nt
COc1ccccc1N(C)S(=O)(=O)c1ccc(C(=O)Nc2cccc(S(=O)(=O)N3CCOCC3)c2)cc1,nt,i,i,i,i,nt,nt
Cc1cc(NC(=O)c2ccccc2)nc2c1c(=O)oc1ccccc12,i,i,i,i,i,nt,nt
[O-][n+]1c2c(c3c4non(O)c4ccc31)CCCC2,i,i,i,i,i,i,i
CCCCNC(=O)O[C@@H]1C[C@H]2CCC(=O)N3CC[C@@H](C1)[C@@H]23,i,i,i,i,i,nt,nt
O=C(Nc1ccc(Br)cc1)OCCCN1CCC2(CCCCC2)C1=O,nt,nt,nt,i,nt,nt,nt
Cc1ccc(Sc2cc(C)nc(-c3ccccn3)n2)cc1,i,i,86,i,i,i,i
CC(=O)c1c(C)oc2ccc(N(C(C)=O)S(=O)(=O)c3ccc(Br)cc3)cc12,i,i,89.9,i,i,90.4,72.6
COC(=O)c1cc(S(=O)(=O)N2CCC(c3cc(OC)ccc3OC)C2)c[nH]1 (centres undefined),i,i,80.6,i,i,i,i
Cc1ccc(NC(=O)c2ncn(CCCN3CCN(c4ncccn4)CC3)n2)cc1C,nt,i,i,i,i,nt,nt
COc1ccccc1CCn1cnc(-c2cccc(F)c2)c1CC(C)C,nt,i,nt,i,nt,nt,nt
Cc1csc(SCC(=O)c2cc(C)n(Cc3cccs3)c2C)n1,i,i,i,i,i,i,i
Cc1ccc2[nH]c3c(c2c1)CCCC3C(N)=O (centres undefined),i,i,i,i,i,nt,nt
CCCc1c(C(=O)N/N=C/c2c[nH]c3ccccc23)nnn1-c1nonc1N,nt,i,i,i,i,nt,nt
